# Laboratory results taken from ChEMBL document CHEMBL3862004, “A Cyclic Tetrapeptide ("Cyclodal") and Its Mirror-Image Isomer Are Both High-Affinity μ Opioid Receptor Antagonists” (J Med Chem, 2016).
# Calls of active or inactive are those of the source. The rule behind the calls is not given here.
# Assays:
# Rattus norvegicus = species: Rattus norvegicus; experiment: Selectivity ratio of Ki for DOR in rat brain membrane to Ki for MOR in rat brain membrane; assay type: cell membranes
# [1] = Selectivity ratio of Ki for KOR in guinea pig brain membrane to Ki for MOR in rat brain membrane; assay type: cell membranes
# [2] = target: Delta-type opioid receptor (Rattus norvegicus, UniProt P33533); experiment: Displacement of [3H]DSLET from DOR in rat brain membrane measured after 2 hrs; assay type: cell membranes
# Chain of Delta-type opioid receptor (P33533 whole entry): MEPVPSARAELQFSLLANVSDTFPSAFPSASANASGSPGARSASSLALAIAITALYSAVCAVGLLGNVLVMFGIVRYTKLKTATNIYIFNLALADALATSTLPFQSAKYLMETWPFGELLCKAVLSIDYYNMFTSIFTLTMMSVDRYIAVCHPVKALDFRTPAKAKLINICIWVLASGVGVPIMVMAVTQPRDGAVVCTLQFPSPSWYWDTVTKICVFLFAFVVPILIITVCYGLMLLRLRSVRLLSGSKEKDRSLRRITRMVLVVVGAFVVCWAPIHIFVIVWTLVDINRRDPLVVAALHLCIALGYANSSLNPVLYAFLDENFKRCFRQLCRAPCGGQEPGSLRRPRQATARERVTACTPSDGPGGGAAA
# [3] = target: Delta-type opioid receptor (Mus musculus) (UniProt P32300); experiment: Partial agonist activity at delta opioid receptor in mouse vas deferens assessed as inhibition of electrically-stimulated muscle contraction
# Chain of Delta-type opioid receptor (Mus musculus) (P32300 whole entry): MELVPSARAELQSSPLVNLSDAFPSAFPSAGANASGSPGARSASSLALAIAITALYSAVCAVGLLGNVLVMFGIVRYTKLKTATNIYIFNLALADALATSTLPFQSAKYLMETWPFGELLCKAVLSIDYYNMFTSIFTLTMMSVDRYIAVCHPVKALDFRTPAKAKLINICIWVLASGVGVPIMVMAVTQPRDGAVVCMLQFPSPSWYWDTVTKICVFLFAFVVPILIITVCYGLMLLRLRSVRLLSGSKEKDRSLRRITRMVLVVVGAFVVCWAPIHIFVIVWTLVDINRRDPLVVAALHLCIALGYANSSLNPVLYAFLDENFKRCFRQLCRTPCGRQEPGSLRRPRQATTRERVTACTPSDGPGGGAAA
# How it was run: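 Mouse vas deferens preparation. A [Leu5]enkephalin dose–response curve was run on each preparation as standard, and test IC50 values were normalised to it. Mean of three to four determinations ± SEM.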
# [4] = target: Kappa-type opioid receptor (Cavia porcellus, UniProt P41144); experiment: Displacement of [3H]U69,593 from KOR in guinea pig brain membrane measured after 2 hrs; assay type: cell membranes
# Chain of Kappa-type opioid receptor (P41144 whole entry): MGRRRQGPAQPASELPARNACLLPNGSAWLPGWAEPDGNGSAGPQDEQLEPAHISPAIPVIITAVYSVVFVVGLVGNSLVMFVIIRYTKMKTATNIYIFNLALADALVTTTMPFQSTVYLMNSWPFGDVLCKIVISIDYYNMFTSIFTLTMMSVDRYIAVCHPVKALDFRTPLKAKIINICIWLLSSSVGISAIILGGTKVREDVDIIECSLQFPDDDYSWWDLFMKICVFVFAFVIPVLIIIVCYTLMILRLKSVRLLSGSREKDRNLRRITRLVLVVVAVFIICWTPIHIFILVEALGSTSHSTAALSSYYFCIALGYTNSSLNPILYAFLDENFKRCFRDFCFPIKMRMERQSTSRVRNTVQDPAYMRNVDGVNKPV
# How it was run: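 Guinea pig brain membranes incubated 2 h at 0 °C with 0.80 nM [3H]U69,593. […] Values are the mean of three to four determinations ± SEM.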
# [5] = Metabolic stability in rat plasma assessed as compound degradation at 37 degC measured after 2 hrs by reverse-phase HPLC analysis; assay type: ADME, cell-free; conditions: read-out: Drug degradation
# How it was run: (§1)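 Peptide at 0.5 mg/mL in 0.01 M phosphate buffer pH 7.4 mixed 1:1 with rat plasma supernatant and incubated at 37 °C. Samples taken at 0, 5, 10, 15, 30 min and 1, 2, 3, 24, 48 h, quenched with acetonitrile and 2% TFA/water. Analysed by reversed-phase C18 HPLC; peak areas expressed as percent of initial.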
# Mu-type opioid receptor [6] = target: Mu-type opioid receptor (Cavia porcellus, UniProt P97266); experiment: Agonist activity at MOR in guinea pig ileum assessed as inhibition of electrically-stimulated muscle contractions
# Chain of Mu-type opioid receptor (Cavia porcellus, UniProt P97266) (P97266 whole entry): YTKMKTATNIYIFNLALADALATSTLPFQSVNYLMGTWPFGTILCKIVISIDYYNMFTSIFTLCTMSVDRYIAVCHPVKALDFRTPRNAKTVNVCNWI
# How it was run: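 Isolated guinea pig ileum preparation; each preparation received a [Leu⁵]enkephalin standard dose–response curve. IC50 values came from concentration–response curves and were normalized to that standard. Values are the mean of three to four determinations ± SEM.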
# [7] = target: Kappa-type opioid receptor (Cavia porcellus) (UniProt P41144); experiment: Antagonist activity at KOR in guinea pig ileum assessed as inhibition of U50,488-induced muscle contractions
# Chain of Kappa-type opioid receptor (Cavia porcellus) (P41144 whole entry): as the sequence (P41144 whole entry) above
# Mu-type opioid receptor [8] = target: Mu-type opioid receptor (Rattus norvegicus, UniProt P33535); experiment: Displacement of [3H]DAMGO from MOR in rat brain membrane measured after 2 hrs; assay type: cell membranes
# Chain of Mu-type opioid receptor (Rattus norvegicus, UniProt P33535) (P33535 whole entry): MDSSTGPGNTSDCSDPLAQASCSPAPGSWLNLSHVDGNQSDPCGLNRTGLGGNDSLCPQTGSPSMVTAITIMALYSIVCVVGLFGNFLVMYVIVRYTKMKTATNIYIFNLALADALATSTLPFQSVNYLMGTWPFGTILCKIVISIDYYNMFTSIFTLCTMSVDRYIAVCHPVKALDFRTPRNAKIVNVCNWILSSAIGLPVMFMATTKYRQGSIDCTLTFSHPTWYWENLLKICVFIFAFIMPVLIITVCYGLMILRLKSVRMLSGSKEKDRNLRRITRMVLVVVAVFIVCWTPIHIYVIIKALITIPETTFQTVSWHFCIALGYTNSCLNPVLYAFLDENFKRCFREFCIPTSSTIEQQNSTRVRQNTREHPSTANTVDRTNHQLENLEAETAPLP
# [9] = target: Mu-type opioid receptor (Cavia porcellus) (UniProt P97266); experiment: Antagonist activity at MOR in guinea pig ileum assessed as inhibition of TAPP-induced muscle contractions
# Chain of Mu-type opioid receptor (Cavia porcellus) (P97266 whole entry): as the sequence (P97266 whole entry) above
# How it was run: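 Guinea pig ileum preparation. Ke was derived from the ratio of TAPP IC50 with and without a fixed antagonist concentration. Mean of three to four determinations ± SEM.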
# [10] = Metabolic stability in rat plasma at 37 degC measured up to 48 hrs by reverse-phase HPLC analysis; assay type: ADME, cell-free; how it was run: as §1
# [11] = AUC in CD-1 mouse brain at 2 mg/kg, iv by LC-MS/MS analysis; assay type: ADME, organism-based; conditions: in vivo
# How it was run: (§2)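 Male CD1 mice (27 g) given 2 mg/kg iv in saline; brain and plasma sampled at 5, 15, 30, 60, 120 and 240 min. Brain homogenised in PBS pH 7.4, plasma proteins precipitated with acetonitrile/methanol (1:1). Quantitation by LC–MS/MS against internal standard, with standard curves extracted from brain homogenate and fitted by 1/x-weighted linear regression. AUCs were taken from concentration–time curves.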
# [12] = AUC in CD-1 mouse plasma at 2 mg/kg, iv by LC-MS/MS analysis; assay type: ADME, organism-based; how it was run: as §2
# [13] = Cmax in CD-1 mouse brain at 2 mg/kg, iv measured after 30 mins by LC-MS/MS analysis; assay type: ADME, organism-based; design: dose 2 mg/kg, route intravenous; how it was run: as §2
# [14] = Metabolic stability in rat plasma assessed as compound remaining at 37 degC measured after 15 mins by reverse-phase HPLC analysis
smiles,measurement,setting,value
Cc1cc(O)cc(C)c1C[C@@H]1NC(=O)[C@H](CCCCN)NC(=O)[C@H](Cc2ccccc2)NC(=O)[C@@H](CCCNC(N)=O)NC1=O,Ratio Ki,Rattus norvegicus,52
same,Ratio Ki,[1],165
C[C@@H](O)[C@H](NC(=O)[C@H]1NC(=O)[C@H]([C@@H](C)O)NC(=O)[C@H](CCCN)NC(=O)[C@@H](Cc2c[nH]c3ccccc23)NC(=O)[C@H](Cc2ccc(O)cc2)NC(=O)[C@@H](NC(=O)[C@H](N)Cc2ccccc2)CSSC1(C)C)C(N)=O,Ki,[2],258 nM
same,Activity,[3],Active
same,Ki,[4],14900 nM
same,metabolised at 2 h,[5],25%
Cc1cc(O)cc(C)c1C[C@@H]1NC[C@H](CCCCN)NC(=O)[C@H](Cc2ccccc2)NC(=O)[C@@H](CCCNC(=N)N)NC1=O,Ratio Ki,Rattus norvegicus,47
same,IC50,Mu-type opioid receptor [6],2510 nM
same,Activity,[3],Active
same,Ratio Ki,[1],7
Cc1cc(O)cc(C)c1C[C@@H]1NC(=O)[C@H](CCCCN)NC(=O)[C@H](Cc2ccccc2)NC(=O)[C@@H](CCCCNC(=N)N)NC1=O,Ratio Ki,Rattus norvegicus,25
same,Activity,[3],Active
same,Ratio Ki,[1],23
Cc1cc(O)cc(C)c1C[C@@H]1NC(=O)C[C@H](CCCCN)NC(=O)[C@H](Cc2ccccc2)NC(=O)[C@@H](CCCNC(=N)N)NC1=O,Ki,[2],16.7 nM
same,Ratio Ki,Rattus norvegicus,135
same,Ke,[7],18.2 nM
same,Ratio Ki,[1],6
same,Ki,[4],0.786 nM
same,Ki,Mu-type opioid receptor [8],0.124 nM
same,Ke,[9],10.5 nM
Cc1cc(O)cc(C)c1C[C@@H]1NC(=O)[C@H](CCCCN)NC(=O)[C@H](Cc2ccccc2)NC(=O)[C@@H](CCCNC(=N)N)NC1=O,Stability,[10],Stable
same,AUC,[11],0.052 µg·min/g
same,AUC,[12],0.505 ng·h/mL
same,Cmax,[13],0.6 ng/g
CC(C)C[C@H](NC(=O)[C@H](Cc1ccccc1)NC(=O)CNC(=O)CNC(=O)[C@@H](N)Cc1ccc(O)cc1)C(=O)O [ENKEPHALIN],remaining at 0.25 h,[14],< 15%
CCCC[C@@H]1NC(=O)[C@H](Cc2ccccc2)NC(=O)[C@@H](CCCNC(=N)N)NC(=O)[C@H](Cc2c(C)cc(O)cc2C)NC1=O,Activity,[3],Active
Cc1cc(O)cc(C)c1C[C@@H]1NC(=O)C(CCCN)NC(=O)[C@H](Cc2ccccc2)NC(=O)[C@@H](CCCNC(=N)N)NC1=O (stereo partly drawn),Activity,[3],Active
same,Ke,[9],16.8 nM
